Compound activity (PubChem BioAssay)
Gli-Sufu block – Gli-Sufu pathway antagonists, primary screen, luciferase luminescence, Sufu-KO-LIGHT cells, uHTS; Sufu-KO-LIGHT fibroblasts, Gli luciferase reporter luminescence; inhibition, % at 5 µM; hit rate 0.74% among 340,000;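 active = inhibition above about 55%, limit read from the data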;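 note: 0% = DMSO-treated cells and 100% = wells with medium but no cells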
UPR CHOP act – activators of apoptotic CHOP UPR arm, primary screen, cell-based, CHO-CHOP luciferase reporter, luminescence, uHTS; activation, % at 10 µM; hit rate 0.34% among 330,000; AID 449763, 2010; UPR activation; percent of tunicamycin response over DMSO baseline;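 active = at 10 µM dose, activation of 40% or more, normalized to positive control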;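 note: 100% = tunicamycin at 10 µg/mL and 0% = DMSO alone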
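System: CHO-CHOP luciferase reporter cell line; amount: 500 cells/well; buffer or medium: F12 medium containing 10% fetal bovine serum; incubation: 6 h compound exposure at 37 °C after overnight seeding; measured by: luciferase luminescence after 10 min with Steady-Glo reagent; evaluation: % reporter activation, DMSO baseline versus tunicamycin full activation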
XBP1 UPR activ – activators of adaptive XBP1 UPR arm, primary screen, cell-based, CHO-XBP1 luciferase reporter, luminescence, uHTS; IRE1-XBP1 UPR activation; percent of tunicamycin response, DMSO as zero; activation, % at 20 µM; hit rate 0.33% among 330,000;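 active = versus positive control, 20 µM dose yields 30% or more activation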;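 note: 100% = tunicamycin at 10 µg/mL and 0% = DMSO only wells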
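assay system = CHO-XBP1 luciferase reporter cells | amount = 1000 cells/well | buffer or medium = F12 plus 10% FBS | compound dosing = single point, 20 µM final compound, 1% DMSO | incubation = 16-18 h cell attachment at 37 °C, then 6 h compound exposure | detection = Steady-Glo luminescence read | controls = tunicamycin 10 µg/mL and vehicle-only wells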
Jurkat NFkB inh – inhibitors of induced NF-kB luciferase reporter, primary screen, TCR NF-kB activation inhibitor project, cell-based, luminescence, uHTS; Jurkat, PMA/ionomycin-induced NF-kB luciferase reporter; inhibition, % at 4 µM; hit rate 0.53% among 330,000; AID 435003, 2010; in the data active = inhibition above about 50%
CHOP inhibitor – inhibitors of CHOP promoter induction, primary screen, cell-based, unfolded protein response, luciferase reporter; inhibition, % at 10 µM; CHO-K1 CHOP-promoter luciferase, tunicamycin-induced, 15-18 h; hit rate 3.8% among 220,000; AID 2732, 2010;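 active = compounds that reduced the stress-induced luciferase reporter signal by more than about 70% of percent inhibition, limit read from the data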;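 note: 0% = tunicamycin plus vehicle and 100% = wells without tunicamycin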
697 NFkB inh – inhibitors of PMA/ionomycin-induced NF-kB reporter, 697 cells, primary screen, B-cell NF-kB inhibitor project, cell-based, luminescence, uHTS; inhibition, % at 4 µM; hit rate 0.33% among 330,000; 697 B-cell NF-kB luciferase reporter, 16 h; in the data active = inhibition above about 35%
* hit, by the source's call; . = no result given. Rows were chosen to be rich in hits. Some 3.9% of all compounds tested hit in one or more screens of this group.

SMILES	Gli-Sufu block	UPR CHOP act	XBP1 UPR activ	Jurkat NFkB inh	CHOP inhibitor	697 NFkB inh
COC(=O)c1nc(-c2ccc3c(n2)C(=O)C(N)=C(OC)C3=O)c(N)c(-c2ccc(OC)c(OC)c2O)c1C	58*	21	2	1	43	-6
CCn1c(NN=O)nc2ccccc21	70*	11	5	22	61	7
CN(N=O)c1ccc(O)c(O)c1	.	.	.	.	8	.
COc1ccc2c(c1)C13CCCCC1C(C2)N(C)CC3 (centres undefined)	.	.	.	.	-7	.
CCn1nc(/C=C/c2ccccc2)nc2c(=O)n(C)c(=O)nc1-2	91*	-5	-10	37	105*	-102
Cc1ccc(/C=C2\C(=O)NC(=S)N(c3ccc(F)cc3)C2=O)o1	-1	0	-3	-6	.	-2
Clc1ccc(C[n+]2c(-c3ccccc3)cc(-c3ccccc3)cc2-c2ccccc2)cc1	70*	20	2	41	.	6
CN1CCN(/N=C/c2c(O)n(CCC3=CCCCC3)c(=S)[nH]c2=O)CC1	35	2	-1	7	8	10
COC(=O)C1=C(c2cccc(Cl)c2)C[C@@H]2CC[C@H]1N2C(=O)NCC1CC1	1	0	-5	-6	.	-16
CC(=Nc1ccc2c(c1)CCC2)c1c(O)n(C2CCCCC2)c(=O)[nH]c1=O	-5	1	3	11	87*	-9
COc1ccc(CC2NCC(O)C2OC(C)=O)cc1 (centres undefined)	86*	.	.	.	.	.
CCOc1cc(CNCCc2c[nH]c3ccccc23)cc(Cl)c1OCC	-7	-1	-1	-15	80*	-1
O=C(N1CCCCCC1)N1CC1	3	.	.	.	.	.
Fc1ccc(C[n+]2c(-c3ccccc3)cc(-c3ccccc3)cc2-c2ccccc2)cc1	43	5	1	12	.	-29
CCCCC1(CCCC)C(=O)NC(=Nc2cccc(C)c2)NC1=O	-5	1	4	-8	80*	-9
NCCCP(=O)(O)O	.	.	.	.	-35	.
FC(F)(F)c1ccc2c(c1)nnn2C1CCN(Cc2nnnn2Cc2ccccc2)CC1	-5	-3	0	14	88*	8
Cc1cc(C)cc(N2C(=O)NC(=O)/C(=C\c3cccn3-c3ccc(Cl)cc3)C2=O)c1	-2	271*	-7	13	30	24
NC(=S)c1cn(C2OC(CO)C(O)C2O)c2ncnc(N)c12 (centres undefined)	-49	.	.	.	105*	.
O=C1NC(=O)N(Cc2ccco2)C(=O)/C1=C\c1cccn1CCOc1ccc(Cl)cc1	-7	1	2	-1	76*	-5
CSc1ncc(Br)c(N2CC2)n1	-1	.	.	.	.	.
CC=C(CC)C1(CC)C(=O)NC(=S)NC1=O	4	.	.	.	.	.
c1ccc2c(c1)[IH]c1ccccc1-2	86*	.	.	.	.	.
O=C1C(Cl)=CC(=Nc2ccc(O)cc2)C=C1Cl	0	13	0	-6	.	-7
Cc1ccc(S(=O)(=O)NCCC(=O)Nc2ccc(Cl)cc2C(=O)c2ccccc2)cc1	-5	1	-3	2	94*	10
SMILES	Gli-Sufu block	UPR CHOP act	XBP1 UPR activ	Jurkat NFkB inh	CHOP inhibitor	697 NFkB inh
CCCCn1c(NS(=O)(=O)c2ccc(C)cc2)c(C(=O)OCC)c2nc3ccccc3nc21	14	1	8	-3	20	13
Cc1cccc(CCNCc2cc3ccc(C)cc3[nH]c2=O)c1	10	0	-1	-10	.	-10
COC(=O)C(O)(c1ccc(NC(=S)NC(=O)c2ccc(Cl)cc2Cl)cc1)C(F)(F)F (centres undefined)	7	1	3	6	71*	-42
C[C@@H]1C[C@H]2OC(=O)C3(CO3)[C@H]2[C@H](O)[C@]2(C)C(=O)C3OC3[C@@H]12 (some centres undefined)	.	37	-4	-9	106*	-134
CCN(CC)Cc1c[nH]c2ccccc12	-19	0	-2	-4	9	7
COC(=O)C12OCC34C(CC5C(C)=C(O)C(=O)CC5(C)C3C(O)C1O)OC(=O)C(OC(=O)/C=C(\C)C(C)C)C24 (centres undefined)	88*	.	.	.	.	.
CN[C@@H]1C[C@@H](c2ccc(Cl)c(Cl)c2)c2ccccc21	.	0	-7	20	4	15
CC(=O)OC1CC(OC2C(O)CC(OC3C(O)CC(OC4CCC5(C)C(CCC6C5CCC5(C)C(C7=CC(=O)OC7)CCC65O)C4)OC3C)OC2C)OC(C)C1OC1OC(CO)C(O)C(O)C1O (centres undefined)	-5	.	.	.	.	.
CC(O)C1C=CC=CC(=O)OC2CC3OC4C5OC5(C)CCC4(COC(=O)C4OC4(C)C(O)CO1)C2(C)C31CO1 (centres undefined)	86*	.	.	.	.	.
CCc1ccc(N2C(=O)NC(=O)/C(=C/c3cccn3CCOc3ccc(C)cc3)C2=O)cc1	10	9	8	-7	90*	-11
N#CC(C#N)=NNc1ccc(-n2ccc(C(F)(F)F)n2)cc1	76*	4	3	10	70	0
NNC(=O)c1nc[nH]c1C(=O)Nc1ccc(Cl)cc1C(=O)c1ccccc1	27	0	-5	11	.	10
CC(=O)OC1C(=O)OCC23CCC4(C)OC4C2OC2CC(OC(=O)C=CC=CC(=O)OCCC1C)C3(C)C21CO1 (centres undefined)	89*	.	.	.	.	.
C[C@H]1O[C@H]1P(=O)(O)O	-17	0	-9	-2	0	18
C#C[C@@]1(O)CCC2C3CCC4=C/C(=N/OCC(=O)NC(CCC(N)=O)C(=O)O)CC[C@]4(C)C3CC[C@@]21C (some centres undefined)	12	-1	3	-16	.	-15
C#CCN(C)[C@@H](C)Cc1ccccc1	.	.	.	.	-3	.
